Laboratory results as given in ChEMBL document CHEMBL1275350, “First in class, potent, and orally bioavailable NADPH oxidase isoform 4 (Nox4) inhibitors for the treatment of idiopathic pulmonary fibrosis” (J Med Chem, 2010).

How the values were obtained:
[1] = molecular target: Polyunsaturated fatty acid lipoxygenase ALOX12 (Homo sapiens) (UniProt P18054); assay: Inhibition of human 12-lipoxygenase at 10 uM
[2] = Inhibition of calcium channel at 10 uM
[3] = molecular target: Endothelin-1 receptor (Homo sapiens) (UniProt P25101); assay: Inhibition of human ET-A receptor at 10 uM
Sequence of Endothelin-1 receptor (Homo sapiens) (P25101 whole entry): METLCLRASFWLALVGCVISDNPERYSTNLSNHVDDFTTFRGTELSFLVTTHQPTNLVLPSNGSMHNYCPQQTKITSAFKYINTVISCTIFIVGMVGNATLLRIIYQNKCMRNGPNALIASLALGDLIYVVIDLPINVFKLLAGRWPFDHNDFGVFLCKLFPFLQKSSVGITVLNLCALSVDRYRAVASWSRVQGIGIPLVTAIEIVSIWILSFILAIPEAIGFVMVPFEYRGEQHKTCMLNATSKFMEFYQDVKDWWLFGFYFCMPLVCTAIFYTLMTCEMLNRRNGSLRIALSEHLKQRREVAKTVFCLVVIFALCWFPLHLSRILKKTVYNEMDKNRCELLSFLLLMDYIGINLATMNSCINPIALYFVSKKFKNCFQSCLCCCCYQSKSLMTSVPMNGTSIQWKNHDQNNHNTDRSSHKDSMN

Mus musculus = assay: Toxicity in mouse up to 1000 mg/kg, po over 2 weeks; assay type: organism-based; set-up: dose 1000 mg/kg, route oral; conditions: in vivo, 336 h
How it was run: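 Dose range finding in mice, given orally for 2 weeks at up to 1000 mg/kg.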

[4] = molecular target: Polyunsaturated fatty acid lipoxygenase ALOX15 (Homo sapiens) (UniProt P16050); assay: Inhibition of 15-lipoxygenase at 10 uM
[5] = Cmax in Sprague-Dawley rat at 10 mg/kg, po; assay type: ADME, organism-based; set-up: dose 10 mg/kg, route oral; conditions: in vivo
How it was run: (§1)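 Parallel design with six male rats: three given 5 mg/kg iv in EDPW (10% EtOH, 10% DMA, 30% PG, 50% water), three given 10 mg/kg orally in aqueous 0.5% CMC with 0.25% Tween 20. Carotid cannula blood sampled up to 24 h. Plasma levels by LC/MS/MS (LLOQ 1.00 ng/mL). Noncompartmental analysis.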

[6] = molecular target: Xanthine dehydrogenase/oxidase (Homo sapiens, UniProt P47989); assay: Inhibition of xanthine oxidase by in vitro enzymatic assay in presence of xanthine
Sequence of Xanthine dehydrogenase/oxidase (P47989 whole entry): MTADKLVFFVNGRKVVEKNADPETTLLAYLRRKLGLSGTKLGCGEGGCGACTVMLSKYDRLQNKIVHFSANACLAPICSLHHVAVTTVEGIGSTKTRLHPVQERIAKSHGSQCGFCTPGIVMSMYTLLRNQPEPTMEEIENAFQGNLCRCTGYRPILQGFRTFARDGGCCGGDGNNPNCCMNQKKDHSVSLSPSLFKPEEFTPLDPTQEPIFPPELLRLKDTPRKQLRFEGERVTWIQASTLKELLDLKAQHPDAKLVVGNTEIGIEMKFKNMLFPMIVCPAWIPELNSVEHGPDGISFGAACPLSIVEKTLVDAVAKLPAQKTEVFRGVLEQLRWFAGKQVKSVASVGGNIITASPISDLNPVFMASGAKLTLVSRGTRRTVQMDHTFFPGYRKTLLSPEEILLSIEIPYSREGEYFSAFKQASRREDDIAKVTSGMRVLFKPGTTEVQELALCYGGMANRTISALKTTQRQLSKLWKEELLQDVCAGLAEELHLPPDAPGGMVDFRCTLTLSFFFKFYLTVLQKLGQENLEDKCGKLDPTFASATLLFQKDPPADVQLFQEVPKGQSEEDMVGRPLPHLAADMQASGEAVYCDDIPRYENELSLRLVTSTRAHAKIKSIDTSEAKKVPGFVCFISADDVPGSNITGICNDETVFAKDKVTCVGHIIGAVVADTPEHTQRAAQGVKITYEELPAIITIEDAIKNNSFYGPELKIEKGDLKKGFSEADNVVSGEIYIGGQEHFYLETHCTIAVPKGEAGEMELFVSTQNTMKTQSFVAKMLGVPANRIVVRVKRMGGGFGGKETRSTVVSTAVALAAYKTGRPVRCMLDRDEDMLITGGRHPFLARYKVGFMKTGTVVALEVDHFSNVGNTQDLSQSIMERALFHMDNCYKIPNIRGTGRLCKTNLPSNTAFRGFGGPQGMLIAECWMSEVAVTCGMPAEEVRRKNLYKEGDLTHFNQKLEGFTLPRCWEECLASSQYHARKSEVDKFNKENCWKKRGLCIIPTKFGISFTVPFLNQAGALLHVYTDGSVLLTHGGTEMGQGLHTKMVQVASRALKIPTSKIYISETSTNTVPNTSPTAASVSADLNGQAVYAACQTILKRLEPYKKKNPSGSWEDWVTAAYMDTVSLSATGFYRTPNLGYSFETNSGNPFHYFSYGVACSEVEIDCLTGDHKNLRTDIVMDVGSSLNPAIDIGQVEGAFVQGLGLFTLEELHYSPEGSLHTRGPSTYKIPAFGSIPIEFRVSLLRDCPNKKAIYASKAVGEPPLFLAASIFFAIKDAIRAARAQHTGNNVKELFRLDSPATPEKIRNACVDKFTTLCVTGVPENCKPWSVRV
How it was run: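 Cell-free Amplex Red read-out: xanthine oxidase incubated in PBS with Amplex Red, HRP and cofactors; ROS production started by adding xanthine. Compound at rising concentrations from 1 nM to 100 μM, 20 min at 37 °C, then read on a plate reader. Background taken without enzyme or without agonist. Ki by Cheng-Prusoff, mean of at least three experiments run in triplicate.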

[7] = molecular target: Phosphatidylinositol 4,5-bisphosphate 3-kinase catalytic subunit delta isoform (Homo sapiens) (UniProt O00329); assay: Inhibition of PI3Kdelta at 10; conditions: concentration not given here
NADPH oxidase 2 = NADPH oxidase 2 (Homo sapiens, UniProt P04839); assay: Inhibition of human NOX2 overexpressed in […] cell membrane assessed as ROS production by cell free assay in presence of NADPH
Sequence of NADPH oxidase 2 (P04839 whole entry): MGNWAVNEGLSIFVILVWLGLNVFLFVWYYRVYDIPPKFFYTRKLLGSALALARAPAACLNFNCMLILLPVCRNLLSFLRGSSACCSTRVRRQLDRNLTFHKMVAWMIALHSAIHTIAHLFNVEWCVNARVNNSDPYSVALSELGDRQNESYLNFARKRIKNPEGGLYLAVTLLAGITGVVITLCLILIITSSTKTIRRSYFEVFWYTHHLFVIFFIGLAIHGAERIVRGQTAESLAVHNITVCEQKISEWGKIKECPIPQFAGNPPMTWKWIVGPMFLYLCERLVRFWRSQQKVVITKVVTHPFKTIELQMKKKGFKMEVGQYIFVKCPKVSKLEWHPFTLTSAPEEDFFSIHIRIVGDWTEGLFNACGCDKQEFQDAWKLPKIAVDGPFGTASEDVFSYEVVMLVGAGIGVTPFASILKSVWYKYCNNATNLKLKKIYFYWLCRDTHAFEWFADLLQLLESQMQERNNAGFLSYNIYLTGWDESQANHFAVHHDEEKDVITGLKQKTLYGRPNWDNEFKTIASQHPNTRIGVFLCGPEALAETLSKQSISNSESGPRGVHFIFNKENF
How it was run: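 Nox2 source: membranes from human polymorphonuclear cells, sonicated and collected at the 17/40% sucrose interface. ROS read by Amplex Red/HRP in PBS after NADPH addition, with compound at 1 nM–100 μM for 20 min at 37 °C. Background taken without membranes or agonist. Ki via Cheng-Prusoff, mean of ≥3 experiments in triplicate.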

[8] = Intrinsic clearance in human liver microsomes assessed as per mg of protein at 0.5 uM; assay type: ADME, Microsome
How it was run: (§2)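 Phase I stability assay in pooled liver microsomes (human: male and female; rat: male Sprague-Dawley). Microsomes at 0.5 mg/mL final in 0.1 M phosphate pH 7.4. Compound 0.5 μM final, 0.25% DMSO. Preincubated at 37 °C, reaction started with 1 mM NADPH. Sampled at 0, 5, 15, 30 and 45 min, with a 45 min minus-NADPH control. Methanol quench with internal standard, LC/MS-MS, intrinsic clearance calculated.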

[9] = molecular target: Protein kinase C beta type (Homo sapiens) (UniProt P05771); assay: Inhibition of human PKCbeta at 10 uM
[10] = Cmax in Sprague-Dawley rat at 5 mg/kg, iv; assay type: ADME, organism-based; set-up: dose 5 mg/kg, route intravenous; conditions: in vivo; how it was run: as §1
Cytochrome P450 1A2 = Cytochrome P450 1A2 (Homo sapiens, UniProt P05177); assay: Inhibition of human CYP1A2; assay type: ADME
Sequence of Cytochrome P450 1A2 (P05177 whole entry, canonical isoform): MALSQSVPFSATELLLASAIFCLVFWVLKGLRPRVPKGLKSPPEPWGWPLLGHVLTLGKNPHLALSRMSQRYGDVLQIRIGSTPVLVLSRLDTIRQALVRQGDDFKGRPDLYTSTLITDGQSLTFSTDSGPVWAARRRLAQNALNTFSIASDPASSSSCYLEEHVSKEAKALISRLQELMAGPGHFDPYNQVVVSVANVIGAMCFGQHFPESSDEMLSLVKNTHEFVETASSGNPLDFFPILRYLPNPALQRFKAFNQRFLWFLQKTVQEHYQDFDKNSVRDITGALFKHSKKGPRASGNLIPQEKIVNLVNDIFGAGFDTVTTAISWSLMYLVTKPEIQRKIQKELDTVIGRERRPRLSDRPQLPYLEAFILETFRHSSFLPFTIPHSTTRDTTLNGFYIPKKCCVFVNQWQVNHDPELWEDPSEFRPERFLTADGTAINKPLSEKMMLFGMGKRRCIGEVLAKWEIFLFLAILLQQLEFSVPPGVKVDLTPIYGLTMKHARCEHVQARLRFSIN
How it was run: (§3)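 Recombinant human CYP isoforms with isoform-specific probe substrates and NADPH. Compound at 0.1–25 μM, final DMSO 0.3%. Metabolites measured by mass spectrometry, except CYP1A2, which used a fluorescent metabolite. IC50 derived from the decrease in metabolite formation compared with vehicle control.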

[11] = Permeability across human Caco-2 cell membrane at 10 uM after 2 hrs; assay type: ADME, cell-based
How it was run: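 Caco-2 monolayers grown 20 days in DMEM, used when TEER >800 Ω·cm2. Dosed at 10 μM final in HBSS pH 6.5 with 1% DMSO, apical-to-basolateral and basolateral-to-apical. Incubated 2 h at 37 °C, both compartments sampled, LC-MS/MS with five-point calibration. Papp = (dQ/dt)/(C0A).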

[12] = Half life in Sprague-Dawley rat at 5 mg/kg, iv; assay type: ADME, organism-based; set-up: dose 5 mg/kg, route intravenous; conditions: in vivo; how it was run: as §1
Cytochrome P450 2D6 = Cytochrome P450 2D6 (Homo sapiens, UniProt P10635); assay: Inhibition of human CYP2D6; assay type: ADME; how it was run: as §3
Sequence of Cytochrome P450 2D6 (P10635 whole entry): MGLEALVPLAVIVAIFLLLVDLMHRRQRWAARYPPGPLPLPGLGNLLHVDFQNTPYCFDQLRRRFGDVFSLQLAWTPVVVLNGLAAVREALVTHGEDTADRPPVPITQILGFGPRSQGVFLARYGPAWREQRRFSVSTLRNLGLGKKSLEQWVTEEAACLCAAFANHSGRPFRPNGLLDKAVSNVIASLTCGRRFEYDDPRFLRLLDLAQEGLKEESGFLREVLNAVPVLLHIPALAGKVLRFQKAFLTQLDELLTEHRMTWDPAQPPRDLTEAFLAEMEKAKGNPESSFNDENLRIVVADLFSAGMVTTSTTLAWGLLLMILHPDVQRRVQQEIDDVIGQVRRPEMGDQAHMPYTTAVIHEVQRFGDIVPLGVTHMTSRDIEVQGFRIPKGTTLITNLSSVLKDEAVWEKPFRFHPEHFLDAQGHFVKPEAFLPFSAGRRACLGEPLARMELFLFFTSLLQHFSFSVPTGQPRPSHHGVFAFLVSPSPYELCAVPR

[13] = Tmax in Sprague-Dawley rat at 10 mg/kg, po; assay type: ADME, organism-based; set-up: dose 10 mg/kg, route oral; conditions: in vivo
How it was run: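 Parallel design in male rats, three per group. Group 1: 5 mg/kg iv in EDPW (10% EtOH, 10% DMA, 30% PG, 50% water). Group 2: 10 mg/kg oral in aqueous 0.5% CMC with 0.25% Tween 20. Carotid cannula blood drawn up to 24 h. Plasma measured by LC/MS/MS (LLOQ 1.00 ng/mL), noncompartmental analysis.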

[14] = molecular target: Dual specificity mitogen-activated protein kinase kinase 1 (Homo sapiens) (UniProt Q02750); assay: Inhibition of human MEK1 at 10 uM
Sequence of Dual specificity mitogen-activated protein kinase kinase 1 (Homo sapiens) (Q02750 whole entry): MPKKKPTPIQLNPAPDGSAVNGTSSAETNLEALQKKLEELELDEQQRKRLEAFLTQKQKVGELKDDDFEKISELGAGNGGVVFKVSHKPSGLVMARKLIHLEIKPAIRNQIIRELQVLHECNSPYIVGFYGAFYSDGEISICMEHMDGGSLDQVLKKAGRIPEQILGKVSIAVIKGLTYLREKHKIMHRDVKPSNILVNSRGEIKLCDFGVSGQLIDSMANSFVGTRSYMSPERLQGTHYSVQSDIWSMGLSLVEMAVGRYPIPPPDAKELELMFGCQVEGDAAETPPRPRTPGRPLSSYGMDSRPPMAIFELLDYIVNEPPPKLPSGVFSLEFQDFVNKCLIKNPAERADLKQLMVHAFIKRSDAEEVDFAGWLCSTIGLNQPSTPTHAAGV

MAO-B = MAO-B (Homo sapiens, UniProt P27338); assay: Inhibition of MAO-B at 10 uM
Sequence of MAO-B (P27338 whole entry): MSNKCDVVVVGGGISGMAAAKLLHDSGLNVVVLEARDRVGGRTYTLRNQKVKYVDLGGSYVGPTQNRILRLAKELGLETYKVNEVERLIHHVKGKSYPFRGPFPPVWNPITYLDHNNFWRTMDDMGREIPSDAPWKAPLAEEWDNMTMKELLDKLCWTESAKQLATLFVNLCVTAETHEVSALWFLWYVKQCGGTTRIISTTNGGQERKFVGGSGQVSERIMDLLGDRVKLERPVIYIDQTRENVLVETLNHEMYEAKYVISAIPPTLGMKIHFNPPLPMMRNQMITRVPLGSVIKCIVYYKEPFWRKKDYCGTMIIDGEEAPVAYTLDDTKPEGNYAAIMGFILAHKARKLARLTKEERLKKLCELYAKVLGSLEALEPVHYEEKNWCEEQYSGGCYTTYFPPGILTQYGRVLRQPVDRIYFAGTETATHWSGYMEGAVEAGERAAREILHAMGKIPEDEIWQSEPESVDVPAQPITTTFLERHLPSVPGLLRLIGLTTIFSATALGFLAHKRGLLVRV

[15] = Intrinsic clearance in Sprague-Dawley rat liver microsomes assessed per mg of protein at 0.5 uM; assay type: ADME, Microsome; how it was run: as §2
[16] = AUC (infinity) in Sprague-Dawley rat at 5 mg/kg, iv; assay type: ADME, organism-based; set-up: time infinity, dose 5 mg/kg, route intravenous; conditions: plasma; how it was run: as §1

Sequence of Polyunsaturated fatty acid lipoxygenase ALOX12 (Homo sapiens) (P18054 whole entry): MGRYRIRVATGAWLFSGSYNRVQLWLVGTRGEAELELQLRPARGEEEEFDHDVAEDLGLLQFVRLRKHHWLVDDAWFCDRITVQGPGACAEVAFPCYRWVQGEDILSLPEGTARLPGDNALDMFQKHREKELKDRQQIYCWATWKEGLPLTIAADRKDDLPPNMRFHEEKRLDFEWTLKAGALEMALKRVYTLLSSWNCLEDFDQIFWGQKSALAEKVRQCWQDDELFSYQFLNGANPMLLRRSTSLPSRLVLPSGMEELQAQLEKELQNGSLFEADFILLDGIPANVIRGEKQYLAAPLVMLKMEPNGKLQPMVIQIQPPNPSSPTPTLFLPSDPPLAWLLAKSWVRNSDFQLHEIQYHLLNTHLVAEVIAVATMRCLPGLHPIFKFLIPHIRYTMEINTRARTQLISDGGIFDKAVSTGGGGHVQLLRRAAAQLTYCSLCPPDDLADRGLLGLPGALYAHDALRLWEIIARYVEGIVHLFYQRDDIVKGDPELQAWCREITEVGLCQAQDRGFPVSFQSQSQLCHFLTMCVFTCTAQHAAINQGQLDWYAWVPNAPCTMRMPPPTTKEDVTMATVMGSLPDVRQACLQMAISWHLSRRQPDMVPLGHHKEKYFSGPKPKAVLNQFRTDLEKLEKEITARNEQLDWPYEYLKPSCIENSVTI

- inhibition [1]: 2%
- inhibition [2]: 0%
- inhibition [3]: 0%
- inhibition [4]: 0%
- Cmax [5]: 3150 ng/mL
- Ki [6]: > 30 µM
- inhibition [7]: 0%
- Ki (NADPH oxidase 2): 1.53 µM
- microsomal CLint at 0.5 µM [8]: 24.8 µL/min/mg
- inhibition [9]: 0%
- Cmax [10]: 12100 ng/mL
- IC50 (Cytochrome P450 1A2): > 25 µM
- Papp at 2 h, 10 µM [11]: 21.4 ×10⁻⁶ cm/s
- half-life [12]: 3.63 h
- IC50 (Cytochrome P450 2D6): > 25 µM
- Tmax [13]: 1.5 h
- inhibition [14]: 0%
- inhibition at 10 µM (MAO-B): 0%
- microsomal CLint at 0.5 µM [15]: 70.2 µL/min/mg
- AUC(0-inf) [16]: 11000 ng·h/mL
Compound: Cc1c2c(=O)n(-c3ccccc3Cl)[nH]c2cc(=O)n1Cc1ccccn1
- Activity (Mus musculus): Non-toxic
